Measurements: ChEMBL document CHEMBL3352416, “Discovery of carbohybrid-based 2-aminopyrimidine analogues as a new class of rapid-acting antimalarial agents using image-based cytological profiling assay” (J Med Chem, 2014)
The source made the active and inactive calls. No cut-off for these calls is given here.

Key:
[1] = test system: Plasmodium falciparum; assay: Antimalarial activity against tightly synchronized Plasmodium falciparum K1 assessed as parasite stage accumulation index at early ring stages at 10 uM treated at 6 hrs post-invasion for continuous duration of 36 hrs by automated image mining based cytological profiling assay; type: functional
Summary of the method: (§1)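 Tightly synchronized cultures exposed to 10 µM final from 6 hpi (early ring), 18 hpi (late ring) or 30 hpi (mid-trophozoite) for a continuous 36 h. Erythrocytes stained with WGA-AlexaFluor 488, parasite nuclei with DAPI, functional mitochondria with Mitotracker Red CMXRos. Stages (early rings, late rings, trophozoites, schizonts) classified by nuclear spot number and size. Viable parasitaemia and stage accumulation index obtained by automated image analysis.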

[2] = test system: Plasmodium falciparum; assay: Antimalarial activity against Plasmodium falciparum W2 assessed as reduction in parasite stage accumulation index at 10 uM treated at 42 hrs post-invasion for 24 hrs by automated image mining based cytological profiling assay; type: functional, organism-based
Summary of the method: (§2)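 Tightly synchronized cultures exposed from the 42 hpi mid-schizont point for 24 h to 10 µM final. Host cells stained with wheat germ agglutinin-AlexaFluor 488, parasite nuclei with DAPI and live-parasite mitochondria with Mitotracker Red CMXRos. Infected and viable parasitaemia and stage proportions quantified by automated image mining. Stage accumulation indices and parasitaemia reduction index derived.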

[3] = test system: Plasmodium falciparum; assay: Antimalarial activity against Plasmodium falciparum W2 assessed as increase in schizonts parasite stage accumulation index at 10 uM treated at 42 hrs post-invasion for 24 hrs by automated image mining based cytological profiling assay; type: functional, organism-based; summary of the method: as §2
[4] = test system: Plasmodium falciparum; assay: Antimalarial activity against tightly synchronized Plasmodium falciparum W2 assessed as parasite stage accumulation index at late ring stages at 10 uM treated at 6 hrs post-invasion for continuous duration of 36 hrs by automated image mining based cytological profiling assay; type: functional
[5] = test system: Plasmodium falciparum; assay: Antimalarial activity against tightly synchronized Plasmodium falciparum HB3 assessed as parasite stage accumulation index at schizonts stages at 10 uM treated at 6 hrs post-invasion for continuous duration of 36 hrs by automated image mining based cytological profiling assay; type: functional; summary of the method: as §1
[6] = test system: Plasmodium falciparum; assay: Antimalarial activity against Plasmodium falciparum K1 assessed as reduction in parasite stage accumulation index at 10 uM treated at 42 hrs post-invasion for 24 hrs by automated image mining based cytological profiling assay; type: functional, organism-based; summary of the method: as §2
[7] = test system: Plasmodium falciparum; assay: Antimalarial activity against tightly synchronized Plasmodium falciparum HB3 assessed as parasite stage accumulation index at late ring stages at 10 uM treated at 18 hrs post-invasion for continuous duration of 36 hrs by automated image mining based cytological profiling assay; type: functional; summary of the method: as §1
[8] = test system: Plasmodium falciparum; assay: Antimalarial activity against Plasmodium falciparum HB3 assessed as increase in schizonts parasite stage accumulation index at 10 uM treated at 42 hrs post-invasion for 24 hrs by automated image mining based cytological profiling assay; type: functional; summary of the method: as §2
[9] = test system: Plasmodium falciparum; assay: Antimalarial activity against tightly synchronized Plasmodium falciparum W2 assessed as parasite stage accumulation index at trophozoites stages at 10 uM treated at 30 hrs post-invasion for continuous duration of 36 hrs by automated image mining based cytological profiling assay; type: functional; summary of the method: as §1
[10] = test system: Plasmodium falciparum; assay: Antimalarial activity against Plasmodium falciparum K1 assessed as increase in schizonts parasite stage accumulation index at 10 uM treated at 42 hrs post-invasion for 24 hrs by automated image mining based cytological profiling assay; type: functional, organism-based; summary of the method: as §2
[11] = test system: Plasmodium falciparum; assay: Antimalarial activity against tightly synchronized Plasmodium falciparum W2 assessed as parasite stage accumulation index at schizonts stages at 10 uM treated at 18 hrs post-invasion for continuous duration of 36 hrs by automated image mining based cytological profiling assay; type: functional
[12] = test system: Plasmodium falciparum; assay: Antimalarial activity against tightly synchronized Plasmodium falciparum HB3 assessed as parasite stage accumulation index at schizonts stages at 10 uM treated at 18 hrs post-invasion for continuous duration of 36 hrs by automated image mining based cytological profiling assay; type: functional; summary of the method: as §1
[13] = test system: Plasmodium falciparum; assay: Antimalarial activity against tightly synchronized Plasmodium falciparum W2 assessed as parasite stage accumulation index at trophozoites stages at 10 uM treated at 6 hrs post-invasion for continuous duration of 36 hrs by automated image mining based cytological profiling assay; type: functional
[14] = test system: Plasmodium falciparum; assay: Antimalarial activity against tightly synchronized Plasmodium falciparum K1 assessed as parasite stage accumulation index at trophozoites stages at 10 uM treated at 6 hrs post-invasion for continuous duration of 36 hrs by automated image mining based cytological profiling assay; type: functional
[15] = test system: Plasmodium falciparum; assay: Antimalarial activity against tightly synchronized Plasmodium falciparum K1 assessed as parasite stage accumulation index at schizonts stages at 10 uM treated at 6 hrs post-invasion for continuous duration of 36 hrs by automated image mining based cytological profiling assay; type: functional; summary of the method: as §1
[16] = test system: Plasmodium falciparum; assay: Antimalarial activity against tightly synchronized Plasmodium falciparum K1 assessed as parasite stage accumulation index at late ring stages at 10 uM treated at 6 hrs post-invasion for continuous duration of 36 hrs by automated image mining based cytological profiling assay; type: functional
[17] = test system: Plasmodium falciparum; assay: Antimalarial activity against tightly synchronized Plasmodium falciparum HB3 assessed as parasite stage accumulation index at trophozoites stages at 10 uM treated at 30 hrs post-invasion for continuous duration of 36 hrs by automated image mining based cytological profiling assay; type: functional
[18] = test system: Plasmodium falciparum; assay: Antimalarial activity against tightly synchronized Plasmodium falciparum W2 assessed as parasite stage accumulation index at schizonts stages at 10 uM treated at 6 hrs post-invasion for continuous duration of 36 hrs by automated image mining based cytological profiling assay; type: functional; summary of the method: as §1
[19] = test system: Plasmodium falciparum; assay: Antimalarial activity against tightly synchronized Plasmodium falciparum HB3 assessed as parasite stage accumulation index at late ring stages at 10 uM treated at 6 hrs post-invasion for continuous duration of 36 hrs by automated image mining based cytological profiling assay; type: functional; summary of the method: as §1
[20] = test system: Plasmodium falciparum; assay: Antimalarial activity against tightly synchronized Plasmodium falciparum HB3 assessed as parasite stage accumulation index at schizonts stages at 10 uM treated at 30 hrs post-invasion for continuous duration of 36 hrs by automated image mining based cytological profiling assay; type: functional
[21] = test system: Plasmodium falciparum; assay: Antimalarial activity against tightly synchronized Plasmodium falciparum W2 assessed as parasite stage accumulation index at schizonts stages at 10 uM treated at 30 hrs post-invasion for continuous duration of 36 hrs by automated image mining based cytological profiling assay; type: functional
[22] = test system: Plasmodium falciparum; assay: Antimalarial activity against tightly synchronized Plasmodium falciparum K1 assessed as parasite stage accumulation index at trophozoites stages at 10 uM treated at 18 hrs post-invasion for continuous duration of 36 hrs by automated image mining based cytological profiling assay; type: functional; summary of the method: as §1
[23] = test system: Plasmodium falciparum; assay: Antimalarial activity against tightly synchronized Plasmodium falciparum HB3 assessed as parasite stage accumulation index at trophozoites stages at 10 uM treated at 6 hrs post-invasion for continuous duration of 36 hrs by automated image mining based cytological profiling assay; type: functional; summary of the method: as §1
[24] = test system: Plasmodium falciparum; assay: Antimalarial activity against tightly synchronized Plasmodium falciparum W2 assessed as parasite stage accumulation index at late ring stages at 10 uM treated at 18 hrs post-invasion for continuous duration of 36 hrs by automated image mining based cytological profiling assay; type: functional; summary of the method: as §1
[25] = test system: Plasmodium falciparum; assay: Antimalarial activity against tightly synchronized Plasmodium falciparum K1 assessed as parasite stage accumulation index at schizonts stages at 10 uM treated at 30 hrs post-invasion for continuous duration of 36 hrs by automated image mining based cytological profiling assay; type: functional; summary of the method: as §1
[26] = test system: Plasmodium falciparum; assay: Antimalarial activity against tightly synchronized Plasmodium falciparum K1 assessed as parasite stage accumulation index at schizonts stages at 10 uM treated at 18 hrs post-invasion for continuous duration of 36 hrs by automated image mining based cytological profiling assay; type: functional; summary of the method: as §1
[27] = test system: Plasmodium falciparum; assay: Antimalarial activity against tightly synchronized Plasmodium falciparum HB3 assessed as parasite stage accumulation index at trophozoites stages at 10 uM treated at 18 hrs post-invasion for continuous duration of 36 hrs by automated image mining based cytological profiling assay; type: functional; summary of the method: as §1
[28] = test system: Plasmodium falciparum; assay: Antimalarial activity against tightly synchronized Plasmodium falciparum W2 assessed as parasite stage accumulation index at early ring stages at 10 uM treated at 6 hrs post-invasion for continuous duration of 36 hrs by automated image mining based cytological profiling assay; type: functional; summary of the method: as §1
[29] = test system: Plasmodium falciparum; assay: Antimalarial activity against tightly synchronized Plasmodium falciparum W2 assessed as parasite stage accumulation index at trophozoites stages at 10 uM treated at 18 hrs post-invasion for continuous duration of 36 hrs by automated image mining based cytological profiling assay; type: functional
[30] = test system: Plasmodium falciparum; assay: Antimalarial activity against tightly synchronized Plasmodium falciparum K1 assessed as parasite stage accumulation index at late ring stages at 10 uM treated at 18 hrs post-invasion for continuous duration of 36 hrs by automated image mining based cytological profiling assay; type: functional; summary of the method: as §1
[31] = test system: Plasmodium falciparum; assay: Antimalarial activity against tightly synchronized Plasmodium falciparum K1 assessed as parasite stage accumulation index at trophozoites stages at 10 uM treated at 30 hrs post-invasion for continuous duration of 36 hrs by automated image mining based cytological profiling assay; type: functional; summary of the method: as §1
[32] = test system: Plasmodium falciparum; assay: Antimalarial activity against Plasmodium falciparum HB3 assessed as reduction in parasite stage accumulation index at 10 uM treated at 42 hrs post-invasion for 24 hrs by automated image mining based cytological profiling assay; type: functional; summary of the method: as §2
[33] = test system: Plasmodium falciparum; assay: Antimalarial activity against tightly synchronized Plasmodium falciparum HB3 assessed as parasite stage accumulation index at early ring stages at 10 uM treated at 6 hrs post-invasion for continuous duration of 36 hrs by automated image mining based cytological profiling assay; type: functional

CC(C)C[C@H](NC(=O)[C@H]1O[C@@H]1C(=O)O)C(=O)NCCCCN=C(N)N [E-64]
Activity [1]: 1.69 | inhibition [2]: Active | inhibition [3]: Active | Activity [4]: 0.91 | Activity [5]: 0.45 | inhibition [6]: Active | Activity [7]: 0.8 | inhibition [8]: Active | Activity [9]: 1.44 | inhibition [10]: Active | Activity [11]: 2.1 | Activity [12]: 2.05 | Activity [13]: 1.4 | Activity [14]: 1.25 | Activity [15]: 0.55 | Activity [16]: 0.67 | Activity [17]: 1.06 | Activity [18]: 1.2 | Activity [19]: 1.15 | Activity [20]: 3.85 | Activity [21]: 3 | Activity [22]: 1.45 | Activity [23]: 1.32 | Activity [24]: 0.76 | Activity [25]: 2.07 | Activity [26]: 2.11 | Activity [27]: 1.33 | Activity [28]: 1.78 | Activity [29]: 1.22 | Activity [30]: 0.39 | Activity [31]: 0.5 | inhibition [32]: Active | Activity [33]: 3.15
